Each block holds one compound with its values, some of them ahead of it. Active and inactive are the calls of the source. The calls are words filed in the database; no cut-off is given here.
What was measured:
[1] = system: NIH3T3; test: Prevention of proteasome mediated degradation of FKBP12-YFP fusion protein expressed in mouse NIH3T3 cells at 10 uM
[2] = system: NIH3T3; test: (§1) Stability of FKBP12 V2A mutant-YFP fusion protein expressed in NIH3T3 cells after 24 hrs by flow cytometry; assay type: cell-based
Summary of the method: (§2)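 Retrovirally transduced NIH3T3 cells stably expressing V2A-YFP, plated at 1 × 10^5 cells/well and dosed with 3-fold dilutions (10 µM to 1 nM, or 10 µM to 300 nM) for 24 h. Cells trypsinized, resuspended in PBS, YFP read by flow cytometry (10,000 events). Average MFI ±SEM relative to F36V protein; EC50 from dose curve.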

[3] = Displacement of fluorescein-SLF from FKBP12 F36V mutant by fluorescence polarization assay
[4] = system: NIH3T3; test: Stability of FKBP12 V2A mutant-N terminus of YFP fusion protein expressed in NIH3T3 cells assessed as mean fluorescence intensity at 1 uM after 24 hrs by flow cytometry relative to FKBP12 F36V mutant; assay type: cell-based
Summary of the method: (§3)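 FKBP mutants (all carrying F36V) fused to the N- or C-terminus of YFP and stably transduced into NIH3T3 cells by MMLV retrovirus (clonally mixed populations). Cells split, mock-treated or given 1 µM for 24 h. YFP read by flow cytometry, 10,000 events. MFI normalized to parent F36V-YFP cells given 1 µM; mean of three experiments ±SEM.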

[5] = as §1; assay type: cell-based; summary of the method: as §2
[6] = Displacement of fluorescein-SLF from FKBP12 F36V mutant-GST fusion protein by fluorescence polarization assay
[7] = Displacement of fluorescein-SLF from FKBP12 V2A mutant-GST fusion protein by fluorescence polarization assay
[8] = Displacement of fluorescein-SLF from FKBP12 L50A mutant-GST fusion protein by fluorescence polarization assay
[9] = Displacement of fluorescein-SLF from FKBP12 L106A mutant-GST fusion protein by fluorescence polarization assay
[10] = system: NIH3T3; test: Stability of FKBP12 F36V mutant-N terminus of YFP fusion protein expressed in NIH3T3 cells assessed as mean fluorescence intensity at 1 uM after 24 hrs by flow cytometry; assay type: cell-based; summary of the method: as §3
[11] = system: NIH3T3; test: Stability of FKBP12 V2A mutant-N terminus of YFP fusion protein expressed in NIH3T3 cells assessed as mean fluorescence intensity at 1 uM after 24 hrs by flow cytometry; assay type: cell-based; summary of the method: as §3
[12] = system: NIH3T3; test: Stability of FKBP12 L50A mutant-N terminus of YFP fusion protein expressed in NIH3T3 cells assessed as mean fluorescence intensity at 1 uM after 24 hrs by flow cytometry; assay type: cell-based; summary of the method: as §3
[13] = system: NIH3T3; test: Stability of FKBP12 L106A mutant-N terminus of YFP fusion protein expressed in NIH3T3 cells assessed as mean fluorescence intensity at 1 uM after 24 hrs by flow cytometry; assay type: cell-based; summary of the method: as §3
[14] = system: NIH3T3; test: Stability of FKBP12 F36V mutant-C terminus of YFP fusion protein expressed in NIH3T3 cells assessed as mean fluorescence intensity at 1 uM after 24 hrs by flow cytometry; assay type: cell-based; summary of the method: as §3
[15] = system: NIH3T3; test: Stability of FKBP12 V2A mutant-C terminus of YFP fusion protein expressed in NIH3T3 cells assessed as mean fluorescence intensity at 1 uM after 24 hrs by flow cytometry; assay type: cell-based; summary of the method: as §3
[16] = system: NIH3T3; test: Stability of FKBP12 L50A mutant-C terminus of YFP fusion protein expressed in NIH3T3 cells assessed as mean fluorescence intensity at 1 uM after 24 hrs by flow cytometry; assay type: cell-based; summary of the method: as §3
[17] = system: NIH3T3; test: Stability of FKBP12 L106A mutant-C terminus of YFP fusion protein expressed in NIH3T3 cells assessed as mean fluorescence intensity at 1 uM after 24 hrs by flow cytometry; assay type: cell-based; summary of the method: as §3
[18] = system: NIH3T3; test: Stability of FKBP12 V4A mutant-N terminus of YFP fusion protein expressed in NIH3T3 cells assessed as mean fluorescence intensity at 1 uM after 24 hrs by flow cytometry relative to FKBP12 F36V mutant; assay type: cell-based; summary of the method: as §3
[19] = system: NIH3T3; test: Stability of FKBP12 17V mutant-N terminus of YFP fusion protein expressed in NIH3T3 cells assessed as mean fluorescence intensity at 1 uM after 24 hrs by flow cytometry relative to FKBP12 F36V mutant; assay type: cell-based; summary of the method: as §3
[20] = system: NIH3T3; test: Stability of FKBP12 V2A/V4A mutant-N terminus of YFP fusion protein expressed in NIH3T3 cells assessed as mean fluorescence intensity at 1 uM after 24 hrs by flow cytometry relative to FKBP12 F36V mutant; assay type: cell-based; summary of the method: as §3
[21] = system: NIH3T3; test: Stability of FKBP12 V2A/17V mutant-N terminus of YFP fusion protein expressed in NIH3T3 cells assessed as mean fluorescence intensity at 1 uM after 24 hrs by flow cytometry relative to FKBP12 F36V mutant; assay type: cell-based; summary of the method: as §3
[22] = system: NIH3T3; test: Stability of FKBP12 V4A/17V mutant-N terminus of YFP fusion protein expressed in NIH3T3 cells assessed as mean fluorescence intensity at 1 uM after 24 hrs by flow cytometry relative to FKBP12 F36V mutant; assay type: cell-based; summary of the method: as §3
[23] = system: NIH3T3; test: Stability of FKBP12 V2A/V4A/17V mutant-N terminus of YFP fusion protein expressed in NIH3T3 cells assessed as mean fluorescence intensity at 1 uM after 24 hrs by flow cytometry relative to FKBP12 F36V mutant; assay type: cell-based; summary of the method: as §3
[24] = system: NIH3T3; test: Stability of FKBP12 V2A mutant-firefly luciferase fusion protein expressed in NIH3T3 cells assessed as rescue of luminescence at 1 or 10 uM after 24 hrs by dual luciferase reporter assay; assay type: cell-based
[25] = system: NIH3T3; test: Effect on Epb4.1l2 mRNA level in mouse NIH3T3 cells at 1 uM after 24 hrs by microarray analysis relative to control; assay type: functional
Summary of the method: (§4)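 NIH3T3 cells, in triplicate, mock-treated or treated with 10 nM, 100 nM or 1 µM for 24 h. Total RNA hybridized to MEEBO oligonucleotide arrays. Differentially expressed genes identified by unpaired two-class SAM against mock-treated samples, FDR ≤27.5%. Fold change reported.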

[26] = system: NIH3T3; test: Effect on Csnkle mRNA level in mouse NIH3T3 cells at 1 uM after 24 hrs by microarray analysis relative to control; assay type: functional; summary of the method: as §4
[27] = system: NIH3T3; test: Effect on Tcfe3 mRNA level in mouse NIH3T3 cells at 1 uM after 24 hrs by microarray analysis relative to control; assay type: functional; summary of the method: as §4
[28] = system: NIH3T3; test: Effect on MtCrVgp3 mRNA level in mouse NIH3T3 cells at 10 nM after 24 hrs by microarray analysis relative to control; assay type: functional; settings: in the assay text read “at 1 uM” for “at 10 nM”; summary of the method: as §4
[29] = system: NIH3T3; test: Effect on 4930422M22Rik mRNA level in mouse NIH3T3 cells at 10 nM after 24 hrs by microarray analysis relative to control; assay type: functional; summary of the method: as §4
[30] = system: NIH3T3; test: Effect on A430110N23 mRNA level in mouse NIH3T3 cells at 10 nM after 24 hrs by microarray analysis relative to control; assay type: functional; summary of the method: as §4
[31] = system: NIH3T3; test: Effect on Ptpn1 mRNA level in mouse NIH3T3 cells at 10 nM after 24 hrs by microarray analysis relative to control; assay type: functional; summary of the method: as §4
[32] = system: NIH3T3; test: Effect on Npas4 mRNA level in mouse NIH3T3 cells at 10 nM after 24 hrs by microarray analysis relative to control; assay type: functional; summary of the method: as §4
[33] = system: NIH3T3; test: Effect on Shkbp1 mRNA level in mouse NIH3T3 cells at 10 nM after 24 hrs by microarray analysis relative to control; assay type: functional; summary of the method: as §4

Activity [1]: Active
Compound: CC(=O)N[C@@H](CSC(=O)[C@]1([C@@H](O)C(C)C)NC(=O)[C@H](C)[C@@H]1O)C(=O)O

Kd [3]: 0.4 nM
Compound: CC[C@H](C(=O)N1CCCC[C@H]1C(=O)O[C@H](CCc1ccc(OC)c(OC)c1)c1cccc(OCC(=O)O)c1)c1cc(OC)c(OC)c(OC)c1
Activity [2]: Active

Kd [3]: 0.7 nM
Compound: CC[C@H](C(=O)N1CCCC[C@H]1C(=O)O[C@H](CCc1ccc(OC)c(OC)c1)c1cccc(OCC(=O)OCCn2ccnn2)c1)c1cc(OC)c(OC)c(OC)c1
Activity [2]: Active

EC50 [5]: 60 nM | Kd [3]: 0.4 nM | Kd [6]: 2 nM | Kd [7]: 4 nM | Kd [8]: 3 nM | Kd [9]: 2 nM
Compound: CC[C@H](C(=O)N1CCCC[C@H]1C(=O)O[C@H](CCc1ccc(OC)c(OC)c1)c1cccc(OCCN2CCOCC2)c1)c1cc(OC)c(OC)c(OC)c1
Activity [4]: Active | Stability [10]: Stable | Stability [11]: Stable | Stability [12]: Stable | Stability [13]: Stable | Activity [14]: inactive | Activity [15]: inactive | Activity [16]: inactive | Activity [17]: inactive | Activity [18]: Active | Activity [19]: Active | Activity [20]: Active | Activity [21]: Active | Activity [22]: Active | Activity [23]: Active | Activity [24]: Dose-dependent effect | fold change (FC) [25]: 2.2 | fold change (FC) [26]: 2.7 | fold change (FC) [27]: 1.9 | fold change (FC) [28]: -11.3 | fold change (FC) [29]: -2.2 | fold change (FC) [30]: -2.1 | fold change (FC) [31]: -1.7 | fold change (FC) [32]: -1.7 | fold change (FC) [33]: -2.3

Kd [3]: 0.9 nM
Compound: CC[C@H](C(=O)N1CCCC[C@H]1C(=O)O[C@H](CCc1ccc(OC)c(OC)c1)c1cccc(OCC(=O)NCC(C)(C)N)c1)c1cc(OC)c(OC)c(OC)c1
Activity [2]: Active
